# Measured values reported in ChEMBL document CHEMBL2146434, “Synthesis and biological evaluation of new amino acid and dipeptide derivatives of neocryptolepine as anticancer agents” (J Med Chem, 2012).
# Legend:
# Mus musculus [1] = assay: Toxicity in C57BL/6 mouse xenografted with mouse LLC cells assessed as body weight loss at 30 mg/kg/day, sc administered on day 9 to day 12 of tumor implantation; type: organism-based; parameters: route subcutaneous; details: in vivo
# Method in brief: (§1)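 Mouse Lewis lung carcinoma (LLC) cells inoculated sc into mice. Daily dosing from day 9: 15 mg kg⁻¹ day⁻¹ through day 13 or 30 mg kg⁻¹ day⁻¹ through day 12; 25 or 50 mg kg⁻¹ day⁻¹ through day 13. Route is given as ip in tables and text but sc in figure legends. Body weight monitored for loss alongside tumor growth. Single 100 mg/kg cyclophosphamide dose as cytostatic control.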
# Mus musculus [2] = assay: Toxicity in C57BL/6 mouse xenografted with mouse LLC cells assessed as body weight loss at 15 mg/kg/day, sc administered on day 9 to day 13 of tumor implantation; type: organism-based; parameters: route subcutaneous; details: in vivo
# Method in brief: (§2)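 Body weight was tracked in C57BL/6 mice bearing subcutaneously inoculated LLC during therapy given daily from day 9 to day 13. A single 100 mg/kg dose of cyclophosphamide served as the cytostatic control group.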
# Mus musculus [3] = assay: Toxicity in C57BL/6 mouse xenografted with mouse LLC cells assessed as body weight loss at 30 mg/kg/day, ip administered on day 9 to day 12 of tumor implantation; type: organism-based; parameters: route intraperitoneal; details: in vivo; method in brief: as §1
# KB = assay: Cytotoxicity against human KB cells after 72 hrs by SRB assay; type: functional, cell-based
# A549 = assay: Cytotoxicity against human A549 cells after 72 hrs by SRB assay; type: functional, cell-based; details: A549, 72 h
# Method in brief: (§3)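 IC50 is the compound concentration giving 50% inhibition of cell proliferation. It was determined on normal mouse BALB/3T3 fibroblasts and on human A549, MCF-7 and LoVo cancer lines, with doxorubicin hydrochloride and DiMIQ as reference compounds.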
# MCF7 = assay: Cytotoxicity against human MCF7 cells after 72 hrs by SRB assay; type: functional, cell-based; details: MCF7, 72 h; method in brief: as §3
# LoVo = assay: Cytotoxicity against human LoVo cells after 72 hrs by SRB assay; type: functional, cell-based; method in brief: as §3
# [4] = test system: Lewis lung carcinoma cell line; assay: Antineoplastic activity against mouse LLC cells xenografted in C57BL/6 mouse assessed as tumor growth inhibition at 25 mg/kg/day, ip administered on day 10 to day 14 of tumor implantation measured on day 12; type: functional; details: route intraperitoneal, read-out: TGI
# Method in brief: (§4)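 Mice bore Lewis lung carcinoma (LLC) inoculated subcutaneously and received test agents intraperitoneally at 15–50 mg kg⁻¹ day⁻¹ from day 9 or day 10. A single 100 mg/kg cyclophosphamide dose was the cytostatic control. Tumor growth was followed as the group median, and TGI% was calculated from medians versus untreated controls. Significance was tested by nonparametric Kruskal–Wallis multiple comparison, p < 0.05.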
# [5] = test system: Lewis lung carcinoma cell line; assay: Antineoplastic activity against mouse LLC cells xenografted in C57BL/6 mouse assessed as tumor growth inhibition at 25 mg/kg/day, ip administered on day 10 to day 14 of tumor implantation measured on day 14; type: functional; details: route intraperitoneal, read-out: TGI; method in brief: as §4
# [6] = test system: Lewis lung carcinoma cell line; assay: Antineoplastic activity against mouse LLC cells xenografted in C57BL/6 mouse assessed as tumor growth inhibition at 25 mg/kg/day, ip administered on day 10 to day 14 of tumor implantation measured on day 17; type: functional; details: route intraperitoneal, read-out: TGI; method in brief: as §4
# [7] = test system: Lewis lung carcinoma cell line; assay: Antineoplastic activity against mouse LLC cells xenografted in C57BL/6 mouse assessed as tumor growth inhibition at 25 mg/kg/day, ip administered on day 10 to day 14 of tumor implantation measured on day 19; type: functional; details: route intraperitoneal, read-out: TGI; method in brief: as §4
# [8] = test system: Lewis lung carcinoma cell line; assay: Antineoplastic activity against mouse LLC cells xenografted in C57BL/6 mouse assessed as tumor growth inhibition at 25 mg/kg/day, ip administered on day 10 to day 14 of tumor implantation measured on day 21; type: functional; details: route intraperitoneal, read-out: TGI; method in brief: as §4
# [9] = test system: Lewis lung carcinoma cell line; assay: Antineoplastic activity against mouse LLC cells xenografted in C57BL/6 mouse assessed as tumor growth inhibition at 25 mg/kg/day, ip administered on day 10 to day 14 of tumor implantation measured on day 24; type: functional; details: route intraperitoneal, read-out: TGI; method in brief: as §4
# [10] = test system: Lewis lung carcinoma cell line; assay: Antineoplastic activity against mouse LLC cells xenografted in C57BL/6 mouse assessed as tumor growth inhibition at 50 mg/kg/day, ip administered on day 10 to day 14 of tumor implantation measured on day 12; type: functional; details: route intraperitoneal, read-out: TGI; method in brief: as §4
# [11] = test system: Lewis lung carcinoma cell line; assay: Antineoplastic activity against mouse LLC cells xenografted in C57BL/6 mouse assessed as tumor growth inhibition at 50 mg/kg/day, ip administered on day 10 to day 14 of tumor implantation measured on day 14; type: functional; details: route intraperitoneal, read-out: TGI; method in brief: as §4
# [12] = test system: Lewis lung carcinoma cell line; assay: Antineoplastic activity against mouse LLC cells xenografted in C57BL/6 mouse assessed as tumor growth inhibition at 50 mg/kg/day, ip administered on day 10 to day 14 of tumor implantation measured on day 17; type: functional; details: route intraperitoneal, read-out: TGI; method in brief: as §4
# [13] = test system: Lewis lung carcinoma cell line; assay: Antineoplastic activity against mouse LLC cells xenografted in C57BL/6 mouse assessed as tumor growth inhibition at 50 mg/kg/day, ip administered on day 10 to day 14 of tumor implantation measured on day 19; type: functional; details: route intraperitoneal, read-out: TGI; method in brief: as §4
# [14] = test system: Lewis lung carcinoma cell line; assay: Antineoplastic activity against mouse LLC cells xenografted in C57BL/6 mouse assessed as tumor growth inhibition at 50 mg/kg/day, ip administered on day 10 to day 14 of tumor implantation measured on day 21; type: functional; details: route intraperitoneal, read-out: TGI; method in brief: as §4
# [15] = test system: Lewis lung carcinoma cell line; assay: Antineoplastic activity against mouse LLC cells xenografted in C57BL/6 mouse assessed as tumor growth inhibition at 50 mg/kg/day, ip administered on day 10 to day 14 of tumor implantation measured on day 24; type: functional; details: route intraperitoneal, read-out: TGI; method in brief: as §4
# Mus musculus [16] = assay: Toxicity in C57BL/6 mouse xenografted with mouse LLC cells assessed as body weight loss at 15 mg/kg/day, ip administered on day 9 to day 13 of tumor implantation; type: organism-based; parameters: route intraperitoneal; details: in vivo; method in brief: as §2
# Mus musculus [17] = assay: Toxicity in C57BL/6 mouse xenografted with mouse LLC cells assessed as body weight loss at 25 mg/kg/day, sc administered on day 9 to day 13 of tumor implantation; type: organism-based; parameters: route subcutaneous; details: in vivo; method in brief: as §2
# Mus musculus [18] = assay: Toxicity in C57BL/6 mouse xenografted with mouse LLC cells assessed as body weight loss at 50 mg/kg/day, sc administered on day 9 to day 13 of tumor implantation; type: organism-based; parameters: route subcutaneous; details: in vivo; method in brief: as §1
# [19] = Dissociation constant, pKa of the compound in PBS buffer at 5 uM at pH 2 to 10 by UV-spectrophotometric analysis; type: physicochemical
# Method in brief: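 UV spectrophotometric titration at a final compound concentration of 5 μM. At this concentration the absorbance–concentration relationship stayed linear. pKa was read from spectral changes across pH.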
# [20] = Octanol-water partition coefficient, log P of the compound in citric buffer at pH 2.5 by spectrophotometric analysis; type: physicochemical
# Method in brief: (§5)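 Octanol–water partitioning, with log P defined as log(C_octanol/C_water). Compound in the aqueous phase was measured spectrophotometrically, and octanol content was obtained by subtracting the supernatant concentration from the total. Values are the mean of two independent experiments, each run in triplicate.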
# [21] = Octanol-water partition coefficient, log P of the compound in PBS buffer at pH 7.4 by spectrophotometric analysis; type: physicochemical; method in brief: as §5
# [22] = Toxicity in human erythrocytes assessed as hemolysis at 0.3 mM after 30 mins by spectrophotometric analysis; type: cell-based, Erythrocyte; details: read-out: Activity
# Method in brief: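 Human erythrocyte suspension under isotonic conditions (pH 7.4, hematocrit 50%). Compound added across a concentration series and incubated 30 min at 37 °C before hemolysis was scored. Mean ± SD of three individual determinations. Statistics by Mann–Whitney U test, p < 0.05.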
# [23] = Solubility of the compound in water; type: physicochemical; details: buffer
# Mus musculus [24] = assay: Toxicity in C57BL/6 mouse xenografted with mouse LLC cells at 25 to 50 mg/kg/day, ip administered on day 9 to day 13 of tumor implantation; type: organism-based; parameters: route intraperitoneal; details: in vivo; method in brief: as §1
# [25] = test system: Lewis lung carcinoma cell line; assay: Antineoplastic activity against mouse LLC cells xenografted in C57BL/6 mouse assessed as tumor growth inhibition at 100 mg/kg/day measured on day 17; details: 408 h, read-out: TGI
# [26] = test system: Lewis lung carcinoma cell line; assay: Antineoplastic activity against mouse LLC cells xenografted in C57BL/6 mouse assessed as tumor growth inhibition at 100 mg/kg/day measured on day 11; details: 264 h, read-out: TGI
# [27] = test system: Lewis lung carcinoma cell line; assay: Antineoplastic activity against mouse LLC cells xenografted in C57BL/6 mouse assessed as tumor growth inhibition at 100 mg/kg/day measured on day 14; details: 336 h, read-out: TGI
# [28] = test system: Lewis lung carcinoma cell line; assay: Antineoplastic activity against mouse LLC cells xenografted in C57BL/6 mouse assessed as tumor growth inhibition at 100 mg/kg/day measured on day 16; details: 384 h, read-out: TGI
# [29] = test system: Lewis lung carcinoma cell line; assay: Antineoplastic activity against mouse LLC cells xenografted in C57BL/6 mouse assessed as tumor growth inhibition at 100 mg/kg/day measured on day 18; details: 432 h, read-out: TGI
# [30] = test system: Lewis lung carcinoma cell line; assay: Antineoplastic activity against mouse LLC cells xenografted in C57BL/6 mouse assessed as tumor growth inhibition at 100 mg/kg/day measured on day 21; details: 504 h, read-out: TGI
# [31] = test system: Lewis lung carcinoma cell line; assay: Antineoplastic activity against mouse LLC cells xenografted in C57BL/6 mouse assessed as tumor growth inhibition at 100 mg/kg/day measured on day 23; details: 552 h, read-out: TGI
# [32] = test system: Lewis lung carcinoma cell line; assay: Antineoplastic activity against mouse LLC cells xenografted in C57BL/6 mouse assessed as tumor growth inhibition at 100 mg/kg/day measured on day 12; details: 288 h, read-out: TGI
# [33] = test system: Lewis lung carcinoma cell line; assay: Antineoplastic activity against mouse LLC cells xenografted in C57BL/6 mouse assessed as tumor growth inhibition at 100 mg/kg/day measured on day 19; details: 456 h, read-out: TGI
# [34] = test system: Lewis lung carcinoma cell line; assay: Antineoplastic activity against mouse LLC cells xenografted in C57BL/6 mouse assessed as tumor growth inhibition at 100 mg/kg/day measured on day 24; details: 576 h, read-out: TGI
compound,measurement,setting,value
Cc1c2c3cc(NC(=O)CNC(=O)[C@@H]4CCCN4)ccc3nc-2n(C)c2ccccc12.Cl.Cl,Activity,Mus musculus [1],<= 15%
same,Activity,Mus musculus [2],<= 15%
same,Activity,Mus musculus [3],<= 15%
same,IC50,KB,3.73 µM
same,IC50,A549,1.15 µM
same,IC50,MCF7,1.43 µM
same,IC50,LoVo,0.98 µM
same,inhibition in vivo at 25 mg/kg/day,[4],12.9%
same,inhibition in vivo at 25 mg/kg/day,[5],11.6%
same,inhibition in vivo at 25 mg/kg/day,[6],0%
same,inhibition in vivo at 25 mg/kg/day,[7],3.1%
same,inhibition in vivo at 25 mg/kg/day,[8],0%
same,inhibition in vivo at 25 mg/kg/day,[9],0%
same,inhibition in vivo at 50 mg/kg/day,[10],16.3%
same,inhibition in vivo at 50 mg/kg/day,[11],36.5%
same,inhibition in vivo at 50 mg/kg/day,[12],18.5%
same,inhibition in vivo at 50 mg/kg/day,[13],33.1%
same,inhibition in vivo at 50 mg/kg/day,[14],32.5%
same,inhibition in vivo at 50 mg/kg/day,[15],8.19%
same,Activity,Mus musculus [16],<= 15%
same,Activity,Mus musculus [17],<= 15%
same,Activity,Mus musculus [18],<= 15%
same,pKa at 5 µM,[19],7.3
same,logP,[20],-1.9
same,logD,[21],-0.1
same,"hemolysis at 0.5 h, 300 µM",[22],9.97%
same,solubility,[23],soluble
same,Activity,Mus musculus [24],Non-toxic
O=P1(N(CCCl)CCCl)NCCCO1 (stereo not drawn) [CYCLOPHOSPHAMIDE ANHYDROUS],inhibition in vivo at 100 mg/kg/day,[25],37%
same,inhibition in vivo at 100 mg/kg/day,[26],49.8%
same,inhibition in vivo at 100 mg/kg/day,[27],36.8%
same,inhibition in vivo at 100 mg/kg/day,[28],31.9%
same,inhibition in vivo at 100 mg/kg/day,[29],12.5%
same,inhibition in vivo at 100 mg/kg/day,[30],21.3%
same,inhibition in vivo at 100 mg/kg/day,[31],30.4%
same,inhibition in vivo at 100 mg/kg/day,[32],24.1%
same,inhibition in vivo at 100 mg/kg/day,[33],40%
same,inhibition in vivo at 100 mg/kg/day,[34],0%
